Experimental data from different studies.
Lines come from different studies, so protocols differ.
Cell line: MDA-MB-231
Observed: cell growth or viability

Nc1ccn([C@@H]2O[C@H](CO)[C@@H](O)C2(F)F)c(=O)n1 gave an IC50 of 7.1 µg/mL (MTT; 24 h).
With Cc1ccc(S(=O)(=O)n2cc(/C=N/NC(=O)Cc3ccccc3C(F)(F)F)c3ccccc32)cc1 the IC50 was 20.1 µM (MTT; 48 h).
COc1cccc2c1C(=O)c1c(O)c3c(c(O)c1C2=O)C[C@@](O)(C(=O)CO)C[C@@H]3O[C@H]1C[C@H](N)[C@H](O)[C@H](C)O1 gave an IC50 of 7.19 µg/mL (MTT; 24 h).
The IC50 of COc1ccccc1-n1cc(CNC(=O)[C@@]2(C)[C@H](O)CC[C@@]3(C)[C@H]2CC[C@]2(C)[C@@H]3C(=O)C[C@@H]3[C@@H]4[C@@H](C)[C@H](C)CC[C@]4(C)CC[C@]32C)nn1 is reported as 71.2 µM (MTT; 24 h).
With CO[C@H]1[C@H](O[C@H]([C@H]2O[C@@H](n3ccc(=O)[nH]c3=O)[C@H](O)[C@@H]2O)[C@H](NCCCNC(=O)[C@@H](NC(=O)[C@@H](NC(=O)N[C@H](C(=O)O)C(C)C)[C@@H]2CCN=C(N)N2)[C@@H](O)C(C)C)C(=O)O)O[C@H](CN)[C@H]1O the IC50 was over 35 µM (WST-1).
COc1ccccc1/C=N/N=C1\C(=O)Nc2ccccc21 gave an IC50 of 26.3 µg/mL (MTT; 48 h).
Cc1cc(NS(=O)(=O)c2ccc(NC(=O)/C(C#N)=C/c3ccc(N4CCOCC4)cc3)cc2)no1 has an IC50 of 83.3 µM (MTT; 48 h).
With Cc1ccc(S(=O)(=O)n2cc(/C=N/NC(=O)c3cccc(Cl)c3)c3ccccc32)cc1 the IC50 was 25.1 µM (MTT; 48 h).
COc1cccc2c1C(=O)c1c(O)c3c(c(O)c1C2=O)C[C@@](O)(C(=O)CO)C[C@@H]3O[C@H]1C[C@H](N)[C@H](O)[C@H](C)O1 gave an IC50 of 0.2 µM (MTT; 48 h).
For C[C@H]1[C@H](C)CC[C@]2(C(=O)O)CC[C@]3(C)C(=CC[C@@H]4[C@@]5(C)CC[C@H](O)C(C)(C)[C@@H]5CC[C@]43C)[C@H]12, the IC50 was 13.1 µM (thymidine uptake; 24 h).
With Cc1ccc(S(=O)(=O)n2cc(/C=N/NC(=O)c3cc4ccccc4cc3O)c3ccccc32)cc1 the IC50 was 16.4 µM (MTT; 48 h).
With Cc1cc(NS(=O)(=O)c2ccc(NC(=O)/C(C#N)=C/c3ccc(N4CCCC4)cc3)cc2)no1 the IC50 was 109 µM (MTT; 48 h).
For CC(C)[C@@H]1NC(=O)/C(=C/c2cnc[nH]2)NC1=O, the IC50 was over 15 µM (SRB).
For COc1cccc(NC(=O)Nc2ccc(Oc3nc4ccccc4n4cnnc34)cc2)c1, the IC50 was 21.7 µM (MTT; 24 h).
C[C@H]1[C@H](C)CC[C@]2(C)CC[C@]3(C)C(=CC(=O)[C@@H]4[C@@]5(C)CC[C@@H](O)[C@](C)(C(=O)NCc6cn(-c7ccc(F)cc7)nn6)[C@@H]5CC[C@]43C)[C@H]12 gave an IC50 of 71.4 µM (MTT; 24 h).
Cc1ccc(S(=O)(=O)n2cc(/C=N/NC(=O)Cc3ccc(F)cc3F)c3ccccc32)cc1 has an IC50 of 26.4 µM (MTT; 48 h).
COc1cc([C@@H]2c3cc4c(cc3[C@@H](O[C@@H]3O[C@@H]5CO[C@@H](C)O[C@H]5[C@H](O)[C@H]3O)[C@H]3COC(=O)[C@H]23)OCO4)cc(OC)c1O has an IC50 of 21.2 µM (MTT; 48 h).
The IC50 of C=CCn1c(=O)c2cnc(Nc3ccc(N4CCN(C)CC4)cc3)nc2n1-c1ccc2c(n1)[C@@](O)(CC)CC2 is reported as 0.627 µM (ATP luminescence; 72 h).
